Screens: PubChem BioAssay, several laboratories
Arr AP2 block: inhibitors of beta-arrestin/AP2 binding, primary screen, biochemical, GPCR trafficking, flow cytometry. FITC-arrestin peptide / GST-AP2 beads; AP2 beta2 appendage carries R879A mutation. inhibition, % at 10 µM. 340,000 tested, 0.31% active. AID 504490, 2011;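 active = inhibition above a set limit, near 3 SD of compounds lacking own fluorescence, cut at about 54% in these data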;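 also: plate controls were DMSO wells for no effect and 5 µM unlabelled arrestin peptide for full effect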
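test system = AP2 appendage R879A on GSH beads | buffer or medium = PBS plus Tween 20 (0.05%) and BSA (0.1%) | incubation = 12 min plus 1 h, RT | detection = bead flow cytometry, FITC channel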
T cell HTS: modulators of CD8 T cell-vesicle binding, primary screen, mouse 2C CD8+ T cells, flow cytometry; response (vesicle binding), % at 7 µM; 2C CD8+ T cell-vesicle binding; hits give low values; 330,000 tested, 0.068% active;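 active = response, share of CD8 T cells binding vesicles, and their 90th percentile fluorescence all below set limits, cut at about 80% in these data, passing the limit was not always enough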;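 also: values below 100% mean blocked vesicle binding to the CD8+ T cells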
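Assay system: 2C TCR transgenic mouse naive CD8+ T cells, MACS-purified | Read-out: CD8+ gate FL2 mean fluorescence as % of same-row positive control | Signal: High-throughput flow cytometry with anti-B7-1 and anti-CD8 staining | Timing: Binding step 1.5 h, 37 °C, antibody labelling 20 min, ice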
DSG3 Ab inh: inhibitors of pemphigus antibody binding to DSG3, primary screen, biochemical, bead-based, flow cytometry, scFv-GFP. AID 588358, 2011. DSG3-coupled beads, scFv-anti-DSG3-GFP binding; hits give low values. binding (percent of control), % at 10 µM. Desmoglein-3 (Homo sapiens), P32926. 310,000 tested, 0.48% active;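 active = binding more than 3 SD below its plate's average and above zero; inconclusive = below that plate limit but binding exactly zero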;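 also: hits lower antibody fragment binding to DSG3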
HDAC3 inhib: HDAC3 deacetylase inhibitors, primary screen, biochemical, fluorescence, cell-free homogeneous | Histone deacetylase 3 (Homo sapiens), O15379 | recombinant HDAC3, fluorogenic peptide/trypsin coupled | inhibition, % at 8.3 µM | 320,000 tested, 0.15% active | AID 2718, 2010; in the data active = inhibition above about 26%, passing the limit was not always enough; inconclusive = no clear call, values can overlap the other calls
Target sequence (O15379 whole entry, looked up): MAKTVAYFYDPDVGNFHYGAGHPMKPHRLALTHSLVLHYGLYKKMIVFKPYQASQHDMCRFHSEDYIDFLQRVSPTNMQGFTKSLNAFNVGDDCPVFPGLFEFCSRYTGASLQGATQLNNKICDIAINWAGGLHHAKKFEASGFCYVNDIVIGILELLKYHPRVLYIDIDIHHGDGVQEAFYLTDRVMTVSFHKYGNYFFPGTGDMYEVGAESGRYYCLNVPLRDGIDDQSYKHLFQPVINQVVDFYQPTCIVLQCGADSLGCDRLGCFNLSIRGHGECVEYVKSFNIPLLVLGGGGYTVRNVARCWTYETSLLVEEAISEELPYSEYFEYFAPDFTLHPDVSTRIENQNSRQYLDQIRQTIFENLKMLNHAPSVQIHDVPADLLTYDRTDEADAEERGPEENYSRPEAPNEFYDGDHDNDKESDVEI
LANA-H2A inh: blockers of LANA interaction with H2A/H2B – biochemical, FP readout, HTS, primary screen; Protein LANA1 (Human herpesvirus 8 type P (isolate GK18)), Q9QR71; cell-free LANA-H2A/H2B peptide, fluorescence polarization; inhibition, % (concentration not given with the values); 320,000 tested, 0.6% active; AID 2629, 2010; in the data active = inhibition mostly above about 10%, no sharp cut-off; inactive = mostly below about 6.7%
The depositor's hits bear a star; i = inactive; ? = inconclusive; · = no result given. This is a sample that favours compounds with a hit; in the whole collection about 1.5% have one here.

SMILES	Arr AP2 block	T cell HTS	DSG3 Ab inh	HDAC3 inhib	LANA-H2A inh
Cc1cc2cc(CNC(=O)Cc3cccs3)ccc2n1C	4	974	64*	·	4
COC(=O)c1ccccc1S(=O)(=O)N1CCC(C(=O)Nc2ccccc2N2CCOCC2)CC1	-6	·	101	·	·
Cc1ccc(NS(=O)(=O)c2ccc(C(=O)Nc3nncs3)cc2)cc1	-6	129	129	-7	9
Cc1cccc([N+](=O)[O-])c1C(=O)O	21	i	101	1	19*
C=CCN(CC=C)C(=O)C1CCN(S(=O)(=O)c2ccc(-n3cnnn3)cc2)CC1	18	248	97	0	-2
CCN(C[C@H]1N[C@@](CC)(C(=O)OC)[C@H]2C(=O)N(Cc3ccccc3)C(=O)[C@@H]12)C(=O)Nc1ccc(OC)cc1	3	536	100	2	i
Cc1ccc(-n2c(-c3ccncc3)n[nH]c2=S)cc1	-13	234	97	14	-1
CCOc1ccc(C(CC(=O)O)NC(=O)C(c2ccccc2)c2ccccc2)cc1OC (stereo not drawn)	-12	332	102	2	·
Cc1[nH]c2ccccc2c1CC#N	37	772	116	-4	-3
O=C(CNC(=O)c1ccccn1)N=Nc1c(O)[nH]c2ccccc12	25	279	·	8	-1
Cc1nnc(SCC2=C(C(=O)O)N3C(=O)C(NC(=O)Cn4cnnn4)C3SC2)s1 (stereo not drawn)	-1	292	114	-2	6
O=C(CCNC(=O)N1CCn2c1nc1ccccc12)NCc1ccccc1Cl	18	202	101	0	-1
Cc1cc(C)c(S(=O)(=O)ON2C(=O)c3ccccc3C2=O)cc1C	4	i	101	2	-3
O=C(COc1ccc2ccccc2c1)Nc1ccc(Cc2ccncc2)cc1	13	205	37*	4	1
Cc1ccc(NC(=O)C(C)Sc2nc(-c3ccccc3)cc(=O)[nH]2)cc1 (stereo not drawn)	12	178	94	4	4
Cc1cccc(C(=O)NC(NCc2ccco2)C(Cl)(Cl)Cl)c1 (stereo not drawn)	11	473	105	1	-4
C/C(N)=C(/C#N)C(=O)CSc1nnc(-c2ccc3c(c2)OCO3)o1	-11	634	99	0	-2
CCOC(=O)c1sc(=NC(=O)c2ccccc2Br)n(C)c1C	4	390	68*	-16	-2
CCn1c(SCC(=O)Nc2ccccc2)nc2c(c1=O)SCC2	·	·	101	·	·
Cc1ccc(C(=O)N2C(=O)c3cccc(N)c3C2=O)o1	2	312	87	7	20*
COc1ccc(CCn2c(NN=C(C)C)nc3c2c(=O)[nH]c(=O)n3C)cc1	11	753	104	1	-7
COc1ccc(-c2cc(C(F)(F)F)nc(SCCC(=O)NCc3ccccc3)n2)cc1	-40	314	98	?	32*
Cc1cc(C)cc(Oc2coc3cc(OC(=O)c4cccnc4)ccc3c2=O)c1	-1	257	110	0	0
CCN(CC)C(=O)CN1CCN(Cc2ccc3c(c2)OCO3)CC1	-2	0	99	-1	-2
CCc1noc(C)c1C(=O)OCC(=O)c1ccccc1OC	4	288	112	1	-4
SMILES	Arr AP2 block	T cell HTS	DSG3 Ab inh	HDAC3 inhib	LANA-H2A inh
CC(=O)O[C@@H](C[C@@H](C)C1=C2C[C@H](O)C3[C@@]4(C)CCC(=O)C(C)(C)C4CC[C@]3(C)[C@@]2(C)CC1)[C@H]1OC1(C)C (stereo partly drawn)	24	·	96	·	·
O=C(Nc1ccc(N2CCCC2)cc1)C(c1ccccc1)c1ccccc1	4	257	94	-2	1
O=S(=O)(NCc1ccccc1)c1cccc2nsnc12	-4	207	95	5	3
O=C(Oc1ccc(N(Cc2cccs2)C2=NS(=O)(=O)c3ccccc32)cc1)c1ccco1	0	141	·	58*	-2
Cc1ccc(C(O)P(=O)(OCc2ccccc2)c2ccc(N(C)C)cc2)cc1 (stereo not drawn)	-16	210	·	-11	11*
CN(C)CCOc1ccccc1Cc1ccccc1	-3	246	109	4	6.1*
COc1cc(C(=O)Nc2nnc(Cc3ccccc3)s2)cc(OC)c1OC	13	205	101	8	-2
CS(=O)(=O)N(CC(=O)NCCSc1ccccc1)c1ccc2c(c1)OCO2	2	124	108	-1	2
O=C(CSc1ccccc1)NNC(=O)c1ccccc1O	13	316	121	-2	-9
COc1ccc(CNC2CCCc3ccccc32)cc1OC (stereo not drawn)	-10	331	104	-1	31*
O=C(/C=C/c1ccc2c(c1)OCO2)NCCS(=O)(=O)N1CCN(c2ccccc2)CC1	·	·	104	·	·
CC(OC(=O)c1ccc(NS(=O)(=O)c2cccs2)cc1)C(=O)N(C)C1CCCCC1 (stereo not drawn)	4	296	86	0	2
Cc1ccc(-c2nc3ccccc3s2)cc1NC(=O)c1cc(-n2cnnc2)ccc1Cl	0	593	76*	-3	-2
COc1ccccc1N1C(=O)[C@@H]2C(C(=O)CN3C(=O)c4ccccc4C3=O)=NN[C@@H]2C1=O	-3	309	109	1	32*
Cc1ccc(C(=O)N/C(=C/c2ccc(N(C)C)cc2)C(=O)NCC2CCCO2)cc1 (stereo not drawn)	36	384	35*	2	-6
O=C(COC(=O)c1ccc(S(=O)(=O)N2CCc3ccccc3C2)cc1)NC1CCS(=O)(=O)C1 (stereo not drawn)	16	265	67*	0	5
COc1ccc(CC(=O)NNC(=O)COc2ccc(Cl)cc2C)cc1S(=O)(=O)N1CCOCC1	17	360	·	3	1
O=[N+]([O-])c1ccc(F)cc1F	32	554	103	-4	52*
COc1ccc(C2=NN3C(=O)c4c(ccc(OC)c4OC)C3C2)cc1 (stereo not drawn)	26	428	106	-2	38*
CCCN1C(=O)/C(=c2\sc3nc(=O)c(Cc4ccc(C)cc4)nn3c2=O)c2ccccc21	39	215	68*	3	-1
C/C(=N\N=C(N)N)c1cccc([N+](=O)[O-])c1	23	186	98	-4	-1
CCOC(=O)c1c(CSc2ccccc2)n(C)c2ccc(O)c(CN3CCOCC3)c12	3	520	95	6	18*
Cc1cc(C)c(NC(=O)CN(C)C(=O)CCN2C(=O)C3CCCCC3C2=O)c(C)c1 (stereo not drawn)	·	·	100	·	·
